From ChEMBL document CHEMBL1132932, “Design of a Gag pentapeptide analogue that binds human cyclophilin A more efficiently than the entire capsid protein: new insights for the development of novel anti-HIV-1 drugs” (J Med Chem, 2000)
Starred links: 1 amine or outer side, 2 acyl side, 3 side chain; linkers in the order of their positions; H or OH if unused. Non-standard residues stand in square brackets, D forms with d. Residues, ends and D or L forms follow the SMILES beside them. *: point of attachment. Desaminohistidyl = O=C(CCc1c[nH]cn1)*; NHCH2CHPh2 = c1ccc(C(CN*)c2ccccc2)cc1; NHCHPh2 = c1ccc(C(N*)c2ccccc2)cc1; pNA = O=[N+]([O-])c1ccc(N*)cc1; NHPhenethyl = c1ccc(CCN*)cc1; Suc = O=C(CCC(=O)[*:2])[*:1]; Isovaleryl = CC(C)CC(=O)*; Ac5c = NC1(C(=O)O)CCCC1; Api = NC1(C(=O)O)CCNCC1; Aib = CC(C)(N)C(=O)O; NHBn = c1ccc(CN*)cc1

Biological target: T1, Peptidyl-prolyl cis-trans isomerase A (Homo sapiens, UniProt P62937)
Test: % inhibition of competitive binding, at 500 uM, against hCyp-18 PPIase activity using uncoupled assay
Target sequence in this assay (P62937 whole entry, looked up): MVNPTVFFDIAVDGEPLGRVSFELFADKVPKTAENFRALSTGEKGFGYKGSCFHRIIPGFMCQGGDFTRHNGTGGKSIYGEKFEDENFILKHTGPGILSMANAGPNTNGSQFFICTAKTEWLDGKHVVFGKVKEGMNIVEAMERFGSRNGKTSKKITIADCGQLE

inhibition | Compound
55% | CC[C@H](C)[C@H](NC(=O)[C@@H]1CCCN1C(=O)CNC(=O)[C@H](C)NC(=O)[C@H](Cc1c[nH]cn1)NC(=O)[C@@H](NC(C)=O)C(C)C)C(=O)NCCc1ccccc1 (Ac-VHAGPI-NHPhenethyl)
38% | C[C@H](NC(=O)CCC(=O)O)C(=O)N[C@@H](C)C(=O)N1CCC[C@H]1C(=O)N[C@@H](Cc1ccccc1)C(=O)Nc1ccc([N+](=O)[O-])cc1 (Suc-AAPF-pNA)
54% | CC[C@H](C)[C@H](NC(=O)[C@@H]1CCCN1C(=O)CNC(=O)[C@H](C)NC(=O)[C@H](Cc1c[nH]cn1)NC(=O)[C@@H](NC(C)=O)C(C)C)C(=O)NCC(c1ccccc1)c1ccccc1 (Ac-VHAGPI-NHCH2CHPh2)

Biological target: T1, Peptidyl-prolyl cis-trans isomerase A
Test: % inhibition of competitive binding, at 500 uM, against human Peptidyl-prolyl isomerase
Summary of the method: (§1)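 Recombinant human hCyp-18 (expressed in E. coli M15, ion-exchange purified), 16 nM in 35 mM Hepes pH 7.8, preincubated 2 min with peptides added from DMSO stocks (100 µM to 100 mM). Substrate Suc-Ala-Ala-Pro-Phe-DFA in TFE/0.47 M LiCl added to a final 200 µM. Uncoupled cis/trans isomerization followed by absorbance at 246 nm, 10 °C, over 6 min. Pseudo-first-order k_obs taken from 0.05–0.5 min data, activity expressed relative to uncatalyzed rate, n = 2.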
Target sequence in this assay (P62937 whole entry, looked up): as above

Compound | inhibition
CC[C@H](C)[C@H](NC(=O)[C@@H]1CCCN1C(=O)CNC(=O)[C@H](C)NC(=O)[C@H](Cc1c[nH]cn1)NC(=O)[C@@H](NC(=O)CCC(=O)O)C(C)C)C(=O)N[C@@H](C)C(N)=O (Suc-VHAGPIA-NH2) | 13%
CC[C@H](C)[C@H](NC(=O)[C@@H]1CCCN1C(=O)CNC(=O)[C@H](C)NC(=O)[C@H](Cc1c[nH]cn1)NC(=O)[C@@H](N)C(C)C)C(=O)NCc1ccccc1 (H-VHAGPI-NHBn) | 59%
CC(=O)N[C@H](C(=O)N[C@@H](Cc1c[nH]cn1)C(=O)N[C@@H](C)C(=O)NCC(=O)N1CCC[C@H]1C(=O)N[C@@H](CCC(N)=O)C(=O)N[C@H](C)C(N)=O)C(C)C | 15%
CC[C@H](C)[C@H](NC(=O)[C@@H]1CCCN1C(=O)CNC(=O)[C@H](C)NC(=O)[C@H](Cc1c[nH]cn1)NC(=O)CC(C)C)C(=O)N[C@H](C)C(N)=O | 76%
CC(C)CC(=O)N[C@@H](Cc1c[nH]cn1)C(=O)NC(C)(C)C(=O)NCC(=O)N1CCC[C@H]1C(=O)NC1(C(=O)NCc2ccccc2)CCCC1 (Isovaleryl-H[Aib]GP[Ac5c]-NHBn) | 50%
CC[C@@H](C)[C@@H](NC(=O)[C@@H]1CCCN1C(=O)CNC(=O)C(C)(C)NC(=O)[C@H](Cc1c[nH]cn1)NC(=O)[C@@H](NC(C)=O)C(C)C)C(=O)N[C@H](C)C(N)=O | 45%
CC[C@H](C)[C@H](NC(=O)[C@@H]1CCCN1C(=O)CNC(=O)[C@H](C)NC(=O)[C@@H](N)Cc1c[nH]cn1)C(=O)N[C@H](C)C(=O)O | 15%
CC(C)CC(=O)N[C@@H](Cc1c[nH]cn1)C(=O)N[C@@H](C)C(=O)NCC(=O)N1CCC[C@H]1C(=O)NC1(C(=O)NCc2ccccc2)CCCC1 (Isovaleryl-HAGP[Ac5c]-NHBn) | 57%
CC(=O)N[C@H](C(=O)N[C@@H](Cc1c[nH]cn1)C(=O)N[C@@H](C)C(=O)NCC(=O)N1CCC[C@H]1C(=O)N[C@@H](C(=O)N[C@H](C)C(N)=O)c1ccccc1)C(C)C | 37%
CC[C@H](C)[C@H](NC(=O)[C@@H]1CCCN1C(=O)CNC(=O)[C@H](C)NC(=O)CCc1c[nH]cn1)C(=O)N[C@H](C)C(N)=O | 20%
CC[C@H](C)[C@H](NC(=O)[C@@H]1CCCN1C(=O)CNC(=O)[C@H](C)NC(=O)[C@H](Cc1c[nH]cn1)NC(C)=O)C(=O)NCc1ccccc1 (Ac-HAGPI-NHBn) | 55%

Now from value to compound:

inhibition | Compound
88% | CC[C@H](C)[C@H](NC(=O)[C@@H]1CCCN1C(=O)CNC(=O)[C@H](C)NC(=O)[C@H](Cc1c[nH]cn1)NC(=O)[C@@H](NC(C)=O)C(C)C)C(=O)NCc1ccccc1 (Ac-VHAGPI-NHBn)
11% | CC[C@H](C)[C@H](NC(=O)[C@@H]1CCCN1C(=O)CNC(=O)[C@H](C)NC(=O)[C@H](Cc1c[nH]cn1)NC(=O)[C@@H](N)C(C)C)C(=O)N[C@H](C)C(N)=O
19% | CC[C@@H](C)[C@@H](NC(=O)[C@@H]1CCCN1C(=O)CNC(=O)[C@H](C)NC(=O)[C@H](Cc1c[nH]cn1)NC(=O)[C@@H](NC(C)=O)C(C)C)C(=O)N[C@H](C)C(N)=O
43% | CC(=O)N[C@H](C(=O)N[C@@H](Cc1c[nH]cn1)C(=O)N[C@@H](C)C(=O)NCC(=O)N1CCC[C@H]1C(=O)N[C@H](C(=O)N[C@H](C)C(N)=O)c1ccccc1)C(C)C
38% | CC[C@H](C)[C@H](NC(=O)[C@@H]1CCCN1C(=O)CNC(=O)[C@H](C)NC(=O)[C@H](Cc1c[nH]cn1)NC(=O)[C@@H](NC(C)=O)C(C)C)C(=O)NC(c1ccccc1)c1ccccc1 (Ac-VHAGPI-NHCHPh2)
31% | CC(=O)N[C@H](C(=O)N[C@@H](Cc1c[nH]cn1)C(=O)N[C@@H](C)C(=O)NCC(=O)N1CCC[C@H]1C(=O)N[C@H](C(=O)N[C@H](C)C(N)=O)C(C)C)C(C)C
28% | CC(=O)N[C@H](C(=O)N[C@@H](Cc1c[nH]cn1)C(=O)N[C@@H](C)C(=O)NCC(=O)N1CCC[C@H]1C(=O)NCC(=O)N[C@H](C)C(N)=O)C(C)C
99% | CC[C@H](C)[C@H](NC(=O)[C@@H]1CCCN1C(=O)CNC(=O)[C@H](C)NC(=O)[C@H](Cc1c[nH]cn1)NC(=O)CC(C)C)C(=O)NCc1ccccc1 (Isovaleryl-HAGPI-NHBn)

Biological target: T1, Peptidyl-prolyl cis-trans isomerase A
Test: 50% inhibitory concentration of competitive binding against human Peptidyl-prolyl isomerase activity using uncoupled assay
Summary of the method: as §1
Target sequence in this assay (P62937 whole entry): as the sequence (P62937 whole entry, looked up) above

Compound | IC50
CC[C@H](C)[C@H](NC(=O)[C@@H]1CCCN1C(=O)CNC(=O)[C@H](C)NC(=O)[C@H](Cc1c[nH]cn1)NC(=O)[C@@H](NC(=O)CCC(=O)O)C(C)C)C(=O)N[C@@H](C)C(N)=O (Suc-VHAGPIA-NH2) | 1000 µM
CC[C@H](C)[C@H](NC(=O)[C@@H]1CCCN1C(=O)CNC(=O)[C@H](C)NC(=O)CCc1cnc[nH]1)C(=O)NCc1ccccc1 (Desaminohistidyl-AGPI-NHBn) | > 10000 µM
CC(C)CC(=O)N[C@@H](Cc1c[nH]cn1)C(=O)NC(C)(C)C(=O)NCC(=O)N1CCC[C@H]1C(=O)NC1(C(=O)NCc2ccccc2)CCCC1 (Isovaleryl-H[Aib]GP[Ac5c]-NHBn) | 500 µM
Ac-VQAGPIA-NH2 | 2500 µM
CC(=O)N[C@H](C(=O)N[C@@H](Cc1c[nH]cn1)C(=O)N[C@@H](C)C(=O)NCC(=O)N1CCC[C@H]1C(=O)NC(C)(C)C(=O)N[C@@H](C)C(N)=O)C(C)C (Ac-VHAGP[Aib]A-NH2) | > 10000 µM
CC[C@H](C)[C@H](NC(=O)[C@@H]1CCCN1C(=O)CNC(=O)[C@H](C)NC(=O)[C@H](Cc1c[nH]cn1)NC(=O)[C@@H](N)C(C)C)C(=O)N[C@@H](C)C(N)=O | 2100 µM
CC[C@H](C)[C@H](NC(=O)[C@@H]1CCCN1C(=O)CNC(=O)[C@H](C)NC(=O)[C@H](Cc1cnc[nH]1)NC(=O)[C@@H](NC(C)=O)C(C)C)C(=O)N[C@@H](C)C(N)=O | 850 µM
CC(=O)N[C@H](C(=O)N[C@@H](Cc1c[nH]cn1)C(=O)N[C@@H](C)C(=O)NCC(=O)N1CCC[C@H]1C(=O)NC1(C(=O)N[C@@H](C)C(N)=O)CCNCC1)C(C)C (Ac-VHAGP[Api]A-NH2) | > 10000 µM
CC[C@H](C)[C@H](NC(=O)[C@@H]1CCCN1C(=O)CNC(=O)[C@H](C)NC(=O)[C@H](Cc1cnc[nH]1)NC(=O)[C@@H](N)C(C)C)C(=O)NCc1ccccc1 (H-VHAGPI-NHBn) | 260 µM
CC[C@H](C)[C@H](NC(=O)[C@@H]1CCCN1C(=O)CNC(=O)[C@H](C)NC(=O)[C@H](Cc1c[nH]cn1)NC(C)=O)C(=O)NCc1ccccc1 (Ac-HAGPI-NHBn) | 280 µM

Now from value to compound:

IC50 | Compound
115 µM | CC[C@H](C)[C@H](NC(=O)[C@@H]1CCCN1C(=O)CNC(=O)[C@H](C)NC(=O)[C@H](Cc1c[nH]cn1)NC(=O)[C@@H](NC(C)=O)C(C)C)C(=O)NCc1ccccc1 (Ac-VHAGPI-NHBn)
90 µM | CC(C)CC(=O)N[C@@H](Cc1cnc[nH]1)C(=O)N[C@@H](C)C(=O)NCC(=O)N1CCC[C@H]1C(=O)NC1(C(=O)NCc2ccccc2)CCCC1 (Isovaleryl-HAGP[Ac5c]-NHBn)
760 µM | CC[C@H](C)[C@H](NC(=O)[C@@H]1CCCN1C(=O)CNC(=O)C(C)(C)NC(=O)[C@H](Cc1c[nH]cn1)NC(=O)[C@@H](NC(C)=O)C(C)C)C(=O)N[C@@H](C)C(N)=O
970 µM | CC(=O)N[C@H](C(=O)N[C@@H](Cc1cnc[nH]1)C(=O)N[C@@H](C)C(=O)NCC(=O)N1CCC[C@H]1C(=O)N[C@@H](C(=O)N[C@H](C)C(N)=O)c1ccccc1)C(C)C
1300 µM | CC(=O)N[C@H](C(=O)N[C@@H](Cc1cnc[nH]1)C(=O)N[C@@H](C)C(=O)NCC(=O)N1CCC[C@H]1C(=O)N[C@@H](CCC(N)=O)C(=O)N[C@@H](C)C(N)=O)C(C)C
820 µM | CC(=O)N[C@H](C(=O)N[C@@H](Cc1c[nH]cn1)C(=O)N[C@@H](C)C(=O)NCC(=O)N1CCC[C@H]1C(=O)N[C@H](C(=O)N[C@H](C)C(N)=O)c1ccccc1)C(C)C
680 µM | CC(=O)N[C@H](C(=O)N[C@@H](Cc1cnc[nH]1)C(=O)N[C@@H](C)C(=O)NCC(=O)N1CCC[C@H]1C(=O)NC1(C(=O)N[C@@H](C)C(N)=O)CCCC1)C(C)C (Ac-VHAGP[Ac5c]A-NH2)
1500 µM | CC[C@H](C)[C@H](NC(=O)[C@@H]1CCCN1C(=O)CNC(=O)[C@H](C)NC(=O)[C@H](Cc1c[nH]cn1)NC(=O)[C@@H](NC(C)=O)C(C)C)C(=O)NC(c1ccccc1)c1ccccc1 (Ac-VHAGPI-NHCHPh2)
1500 µM | CC(=O)N[C@H](C(=O)N[C@@H](Cc1cnc[nH]1)C(=O)N[C@@H](C)C(=O)NCC(=O)N1CCC[C@H]1C(=O)N[C@H](C(=O)N[C@@H](C)C(N)=O)C(C)C)C(C)C
> 10000 µM | CC[C@H](C)[C@H](NC(=O)[C@@H]1CCCN1C(=O)CNC(=O)C(C)(C)NC(=O)[C@H](Cc1cnc[nH]1)NC(=O)CC(C)C)C(=O)NCc1ccccc1 (Isovaleryl-H[Aib]GPI-NHBn)
2800 µM | CC(=O)N[C@H](C(=O)N[C@@H](Cc1c[nH]cn1)C(=O)N[C@@H](C)C(=O)NCC(=O)N1CCC[C@H]1C(=O)NCC(=O)N[C@@H](C)C(N)=O)C(C)C
6 µM | CC[C@H](C)[C@H](NC(=O)[C@@H]1CCCN1C(=O)CNC(=O)[C@H](C)NC(=O)[C@H](Cc1cnc[nH]1)NC(=O)CC(C)C)C(=O)NCc1ccccc1 (Isovaleryl-HAGPI-NHBn)

Biological target: T1, Peptidyl-prolyl cis-trans isomerase A
Test: % inhibition of competitive binding, at 500 uM, against human Peptidyl-prolyl isomerase activity using uncoupled assay
Target sequence in this assay (P62937 whole entry, looked up): as above

inhibition | Compound
52% | CC(=O)N[C@H](C(=O)N[C@@H](Cc1c[nH]cn1)C(=O)N[C@@H](C)C(=O)NCC(=O)N1CCC[C@H]1C(=O)NC1(C(=O)N[C@@H](C)C(N)=O)CCCC1)C(C)C (Ac-VHAGP[Ac5c]A-NH2)
